ChEMBL document CHEMBL1221292, “Design, synthesis, and evaluation of quinazoline T cell proliferation inhibitors” (Bioorg Med Chem, 2010)
pIC50: −log10 of the molar value. The source made the active and inactive calls. The rule behind the calls is not given here.

Experiments:
Assay type in all cases: functional, cell-based
PBMC = experiment: Antiproliferative activity against ConA-stimulated human PBMC after 72 hrs by BrdU incorporation assay
Method in brief: (§1)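 Cells grown in RPMI at 37 °C, 5% CO2, then serum-starved 12 h. PBMC stimulated with ConA 10 µg/mL; Jurkat need no stimulation. 1 × 10^5 cells cultured 3 days with or without inhibitor, duplicate wells. Labelled with 10 µM BrdU, DNA denatured, anti-BrdU-POD added, colorimetric TMB read-out; IC50 derived.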

Jurkat = experiment: Antiproliferative activity against human Jurkat cells after 72 hrs by BrdU incorporation assay; method in brief: as §1
Splenocyte = experiment: Inhibition of irradiated BALB/c mouse splenocyte-stimulated IL2 secretion in 2C mouse splenocyte after 72 hrs by mixed lymphocyte reaction
Method in brief: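 MLR: splenocytes from 2c mice stimulated by irradiated BALB/c splenocytes in the presence of compound at the specified concentrations, 96-well cultures up to 72 h. Supernatants collected at 24, 48 and 72 h; IL-2 measured by ELISA at 450 nm.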

SMILES	pIC50 (Jurkat)	pIC50 (PBMC)	inhibition (Splenocyte)
Cc1ccc(Nc2nc(-c3cc(O)c(O)c(O)c3)nc3ccccc23)c(C)c1	5.43	6.14	
Cc1ccc(Nc2nc(-c3cc(O)c(O)c(O)c3)nc3ccccc23)cc1	6.07	6.07	Active
Oc1cc(-c2nc(NCc3ccc(Cl)c(Cl)c3)c3ccccc3n2)cc(O)c1O	5.44	5.59	
Oc1cc(-c2nc(Nc3ccc(OC(F)(F)F)cc3)c3ccccc3n2)cc(O)c1O	5.49	5.56	
COc1cc(-c2nc(Nc3ccc(C)cc3C)c3ccccc3n2)cc(OC)c1OC	5.59	6.12	
Oc1cc(-c2nc(Nc3ccc4c(c3)OCO4)c3ccccc3n2)cc(O)c1O	6.10	5.26	
CCCCCCCCOc1ccc(Nc2nc(-c3cc(O)c(O)c(O)c3)nc3ccccc23)cc1	5.37	5.34	
COc1cc(-c2nc(NCc3ccc(F)c(F)c3)c3ccccc3n2)cc(OC)c1OC	6.14	6.70	
COc1ccc(CNc2nc(-c3cc(OC)c(OC)c(OC)c3)nc3ccccc23)cc1	5.96	6.30	
COc1cc(-c2nc(NCc3ccc(Cl)c(Cl)c3)c3ccccc3n2)cc(OC)c1OC	6.14	6.52	

These reach a higher pIC50 (Jurkat). Values come first.

pIC50 (Jurkat)	SMILES	pIC50 (PBMC)	inhibition (Splenocyte)
6.22	Oc1cc(-c2nc(NCc3ccc(F)c(F)c3)c3ccccc3n2)cc(O)c1O	6.55	
6.15	COc1cc(-c2nc(Nc3ccc4[nH]ncc4c3)c3ccccc3n2)cc(OC)c1OC	6.22	
6.26	COc1ccc(Nc2nc(-c3cc(O)c(O)c(O)c3)nc3ccccc23)cc1	6.30	
6.64	COc1cc(-c2nc(Nc3ccc(O)cc3)c3ccccc3n2)cc(OC)c1OC	6.52	
6.32	COc1cc(-c2nc(NCc3ccc(N)cc3)c3ccccc3n2)cc(OC)c1OC	6.42	
6.17	Nc1ccc(CNc2nc(-c3cc(O)c(O)c(O)c3)nc3ccccc23)cc1	6.24	
6.22	COc1cc(-c2nc(NCc3ccccc3)c3ccccc3n2)cc(OC)c1OC	5.49	
